Test results from article PMC12772459 (The Journal of general physiology, 2025).
Read-outs that look alike come from different tables or passages of the source.

Assays:
[1] = biological target: triheteromeric GluN1/2A/2B receptors; conditions: read-out: glycine EC50; previously reported; ref Lotti et al., 2025; cited from earlier work
[2] = biological target: T1, GluN1/2A receptors (Rattus norvegicus, UniProt P35439+Q00959); conditions: ref Lotti et al., 2025, cited from earlier work; for Kb: read-out: binding affinity KB
[3] = test system: NMDA receptor-mediated EPSCs from CA1 pyramidal neurons; type: cell-based, mouse; conditions: 3 μM compound, baseline vs following NAM application
How it was run: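 Hippocampal slices from 3–5-week-old male and female C57BL/6J mice, perfused with aCSF at 32 °C. Whole-cell recordings from CA1 cells with Cs-based internal solution at +40 mV. Schaffer collaterals stimulated every 30 s with 10 μM NBQX and 10 μM gabazine. After 5-min baseline, test compound bath-applied at 3 μM. τW from double-exponential fit of deactivation; ratio paired t-test.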

[4] = biological target: GluN1/2A-E789Q (Rattus norvegicus, UniProt P35439+Q00959, E789Q); experiment: Two-electrode voltage-clamp recordings, mutant GluN1/2A-E789Q; type: cell-based
[5] = biological target: GluN1/2A-V529I (Rattus norvegicus, UniProt P35439+Q00959, V529I); experiment: Two-electrode voltage-clamp recordings, mutant GluN1/2A-V529I; type: cell-based
[6] = biological target: GluN1/2D receptors (Rattus norvegicus, UniProt P35439+Q62645); experiment: Two-electrode voltage-clamp recordings of recombinant GluN1/2D receptors; type: cell-based; conditions: for Hill slope nH of inhibition: 0.1 μM glycine, 100 μM glutamate; for selectivity for GluN1/2A over GluN1/2D: glycine concentration close to respective EC50
[7] = biological target: GluN1/2A-M788I (Rattus norvegicus, UniProt P35439+Q00959, M788I); experiment: Two-electrode voltage-clamp recordings, mutant GluN1/2A-M788I; type: cell-based
[8] = test system: triheteromeric GluN1/2A/2B receptors; type: cell-based, rat; conditions: 100 μM glutamate; for Hill slope nH of inhibition: 1 μM glycine; for IC50: read-out: IC50 (95% CI), […] μM glycine
[9] = biological target: T1, GluN1/2A receptors; type: cell-based; conditions: for selectivity for GluN1/2A over GluN1/2B-D receptors: in 1 μM glycine; for IC50: read-out: IC50 (95% CI), […] μM glycine
[10] = biological target: GluN1/2A-V783L (Rattus norvegicus, UniProt P35439+Q00959, V783L); experiment: Two-electrode voltage-clamp recordings, mutant GluN1/2A-V783L; type: cell-based; conditions: 0.5 μM glycine; for Hill slope nH of inhibition: 300 μM glutamate; for decrease of potency compared to wild type GluN1/2A: saturating glutamate
[11] = biological target: GluN1/2A-T797S (Rattus norvegicus, UniProt P35439+Q00959, T797S); experiment: Two-electrode voltage-clamp recordings, mutant GluN1/2A-T797S; type: cell-based
[12] = biological target: GluN1/2A-V783F (Rattus norvegicus, UniProt P35439+Q00959, V783F); experiment: Two-electrode voltage-clamp recordings, mutant GluN1/2A-V783F; type: cell-based; conditions: 0.5 μM glycine; for Hill slope nH of inhibition: 300 μM glutamate; for decrease of potency compared to wild type GluN1/2A: saturating glutamate
[13] = ref Volkmann et al., 2016; cited from earlier work
[14] = biological target: GluN1/2B receptors (Rattus norvegicus, UniProt P35439+Q00960); experiment: Two-electrode voltage-clamp recordings of recombinant GluN1/2B receptors; type: cell-based; conditions: for Hill slope nH of inhibition: 0.3 μM glycine, 100 μM glutamate; for selectivity for GluN1/2A over GluN1/2B: glycine concentration close to respective EC50
[15] = biological target: GluN1/2A-M788T (Rattus norvegicus, UniProt P35439+Q00959, M788T); experiment: Two-electrode voltage-clamp recordings, mutant GluN1/2A-M788T; type: cell-based
[16] = biological target: GluN1/2C receptors (Rattus norvegicus, UniProt P35439+Q00961); experiment: Two-electrode voltage-clamp recordings of recombinant GluN1/2C receptors; type: cell-based; conditions: for selectivity for GluN1/2A over GluN1/2C: glycine concentration close to respective EC50
[17] = biological target: GluN1/2A-I755V (Rattus norvegicus, UniProt P35439+Q00959, I755V); experiment: Two-electrode voltage-clamp recordings, mutant GluN1/2A-I755V; type: cell-based; conditions: 300 μM glutamate
[18] = biological target: GluN1/2A-I755F (Rattus norvegicus, UniProt P35439+Q00959, I755F); experiment: Two-electrode voltage-clamp recordings, mutant GluN1/2A-I755F; type: cell-based
[19] = biological target: GluN1/2A-Y754K (Rattus norvegicus, UniProt P35439+Q00959, Y754K); experiment: Two-electrode voltage-clamp recordings, mutant GluN1/2A-Y754K; type: cell-based; conditions: 300 μM glutamate
[20] = biological target: T1, GluN1/2A receptors; type: cell-based; conditions: global non-linear regression of glycine concentration-response data
[21] = biological target: GluN1/2A-I755V+Y754K (Rattus norvegicus, UniProt P35439+Q00959, I755V/Y754K); experiment: Two-electrode voltage-clamp recordings, mutant GluN1/2A-I755V+Y754K; type: cell-based; conditions: 1 μM glycine, 300 μM glutamate
[22] = glycine near EC50, saturating glutamate
[23] = read-out: IC50 (95% CI), […] μM glycine, 300 μM glutamate
[24] = read-out: IC50 (95% CI), […] μM glycine

Sequence of GluN1/2A-V783F (Q00959 23-1464 V783F, other chains not shown): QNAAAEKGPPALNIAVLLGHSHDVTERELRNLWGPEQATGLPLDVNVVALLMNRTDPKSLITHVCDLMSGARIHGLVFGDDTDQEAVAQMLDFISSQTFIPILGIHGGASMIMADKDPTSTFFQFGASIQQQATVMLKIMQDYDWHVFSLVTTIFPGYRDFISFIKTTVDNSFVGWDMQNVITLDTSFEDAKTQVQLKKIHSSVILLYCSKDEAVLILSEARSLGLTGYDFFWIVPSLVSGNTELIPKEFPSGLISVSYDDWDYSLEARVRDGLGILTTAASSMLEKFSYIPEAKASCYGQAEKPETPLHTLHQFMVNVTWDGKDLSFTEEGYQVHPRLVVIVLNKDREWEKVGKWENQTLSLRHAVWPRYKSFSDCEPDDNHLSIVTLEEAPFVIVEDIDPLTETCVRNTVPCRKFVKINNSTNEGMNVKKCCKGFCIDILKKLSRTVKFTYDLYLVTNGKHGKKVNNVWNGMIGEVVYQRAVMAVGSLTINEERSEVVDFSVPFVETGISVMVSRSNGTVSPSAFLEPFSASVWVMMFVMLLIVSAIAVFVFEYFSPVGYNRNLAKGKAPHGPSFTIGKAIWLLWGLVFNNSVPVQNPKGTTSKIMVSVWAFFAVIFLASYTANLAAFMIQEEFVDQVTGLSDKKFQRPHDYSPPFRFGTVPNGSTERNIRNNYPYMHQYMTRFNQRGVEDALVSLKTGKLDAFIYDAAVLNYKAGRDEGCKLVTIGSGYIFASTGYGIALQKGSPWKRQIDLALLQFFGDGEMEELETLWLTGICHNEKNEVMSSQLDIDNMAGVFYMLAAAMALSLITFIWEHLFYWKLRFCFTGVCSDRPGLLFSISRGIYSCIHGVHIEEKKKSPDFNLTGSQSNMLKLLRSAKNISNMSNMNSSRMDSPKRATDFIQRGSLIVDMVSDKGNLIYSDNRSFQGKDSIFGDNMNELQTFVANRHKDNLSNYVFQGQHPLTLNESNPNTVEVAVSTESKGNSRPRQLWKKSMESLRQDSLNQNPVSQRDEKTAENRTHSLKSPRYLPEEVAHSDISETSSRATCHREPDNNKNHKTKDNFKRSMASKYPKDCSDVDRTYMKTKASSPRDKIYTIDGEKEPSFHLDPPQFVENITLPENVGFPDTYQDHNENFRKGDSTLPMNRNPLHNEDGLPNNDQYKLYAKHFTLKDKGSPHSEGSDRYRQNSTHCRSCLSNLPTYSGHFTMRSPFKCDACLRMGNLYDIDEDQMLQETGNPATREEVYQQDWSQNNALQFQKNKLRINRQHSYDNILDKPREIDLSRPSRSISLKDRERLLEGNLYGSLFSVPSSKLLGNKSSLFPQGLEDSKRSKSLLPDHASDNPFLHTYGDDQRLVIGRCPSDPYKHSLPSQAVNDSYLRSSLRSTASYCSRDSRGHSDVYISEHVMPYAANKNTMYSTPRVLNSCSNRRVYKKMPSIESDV
Sequence of GluN1/2A-I755F (Q00959 23-1464 I755F, other chains not shown): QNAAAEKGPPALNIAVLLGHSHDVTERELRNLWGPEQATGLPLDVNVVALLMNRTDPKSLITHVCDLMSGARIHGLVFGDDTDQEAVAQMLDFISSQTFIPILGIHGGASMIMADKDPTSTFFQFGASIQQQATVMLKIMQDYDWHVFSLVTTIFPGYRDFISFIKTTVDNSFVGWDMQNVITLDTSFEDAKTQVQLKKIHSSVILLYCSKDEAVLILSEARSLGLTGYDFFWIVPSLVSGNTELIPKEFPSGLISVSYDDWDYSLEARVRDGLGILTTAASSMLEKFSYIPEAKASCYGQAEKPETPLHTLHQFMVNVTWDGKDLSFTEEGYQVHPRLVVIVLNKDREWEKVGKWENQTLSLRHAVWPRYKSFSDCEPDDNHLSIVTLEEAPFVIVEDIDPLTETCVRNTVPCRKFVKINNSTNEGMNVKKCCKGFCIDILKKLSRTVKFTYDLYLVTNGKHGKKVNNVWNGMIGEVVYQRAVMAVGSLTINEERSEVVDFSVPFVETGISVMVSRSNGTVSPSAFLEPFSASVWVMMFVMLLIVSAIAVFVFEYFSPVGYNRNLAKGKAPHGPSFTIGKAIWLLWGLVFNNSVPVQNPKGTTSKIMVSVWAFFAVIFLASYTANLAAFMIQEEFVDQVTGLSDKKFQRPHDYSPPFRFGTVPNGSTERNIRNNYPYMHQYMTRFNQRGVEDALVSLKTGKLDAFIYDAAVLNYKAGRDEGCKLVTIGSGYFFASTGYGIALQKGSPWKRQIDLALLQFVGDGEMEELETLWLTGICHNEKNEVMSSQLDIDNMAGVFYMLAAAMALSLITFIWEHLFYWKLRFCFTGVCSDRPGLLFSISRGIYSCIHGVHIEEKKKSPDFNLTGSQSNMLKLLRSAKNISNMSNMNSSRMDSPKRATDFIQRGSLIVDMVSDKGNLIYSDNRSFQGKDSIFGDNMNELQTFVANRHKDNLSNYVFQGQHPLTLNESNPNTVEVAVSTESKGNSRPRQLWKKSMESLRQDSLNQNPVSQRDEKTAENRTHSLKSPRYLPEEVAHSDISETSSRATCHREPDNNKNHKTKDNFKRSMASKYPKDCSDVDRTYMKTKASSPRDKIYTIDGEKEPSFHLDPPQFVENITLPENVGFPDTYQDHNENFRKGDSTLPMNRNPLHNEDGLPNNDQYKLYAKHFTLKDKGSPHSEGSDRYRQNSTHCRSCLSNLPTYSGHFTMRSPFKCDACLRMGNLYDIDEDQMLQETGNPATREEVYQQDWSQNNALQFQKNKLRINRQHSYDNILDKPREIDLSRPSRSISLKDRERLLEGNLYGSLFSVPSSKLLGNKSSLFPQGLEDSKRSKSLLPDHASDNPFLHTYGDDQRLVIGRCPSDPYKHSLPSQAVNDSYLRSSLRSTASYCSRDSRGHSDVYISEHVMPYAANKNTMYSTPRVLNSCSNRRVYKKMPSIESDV
Sequence of GluN1/2A-V783L (Q00959 23-1464 V783L, other chains not shown): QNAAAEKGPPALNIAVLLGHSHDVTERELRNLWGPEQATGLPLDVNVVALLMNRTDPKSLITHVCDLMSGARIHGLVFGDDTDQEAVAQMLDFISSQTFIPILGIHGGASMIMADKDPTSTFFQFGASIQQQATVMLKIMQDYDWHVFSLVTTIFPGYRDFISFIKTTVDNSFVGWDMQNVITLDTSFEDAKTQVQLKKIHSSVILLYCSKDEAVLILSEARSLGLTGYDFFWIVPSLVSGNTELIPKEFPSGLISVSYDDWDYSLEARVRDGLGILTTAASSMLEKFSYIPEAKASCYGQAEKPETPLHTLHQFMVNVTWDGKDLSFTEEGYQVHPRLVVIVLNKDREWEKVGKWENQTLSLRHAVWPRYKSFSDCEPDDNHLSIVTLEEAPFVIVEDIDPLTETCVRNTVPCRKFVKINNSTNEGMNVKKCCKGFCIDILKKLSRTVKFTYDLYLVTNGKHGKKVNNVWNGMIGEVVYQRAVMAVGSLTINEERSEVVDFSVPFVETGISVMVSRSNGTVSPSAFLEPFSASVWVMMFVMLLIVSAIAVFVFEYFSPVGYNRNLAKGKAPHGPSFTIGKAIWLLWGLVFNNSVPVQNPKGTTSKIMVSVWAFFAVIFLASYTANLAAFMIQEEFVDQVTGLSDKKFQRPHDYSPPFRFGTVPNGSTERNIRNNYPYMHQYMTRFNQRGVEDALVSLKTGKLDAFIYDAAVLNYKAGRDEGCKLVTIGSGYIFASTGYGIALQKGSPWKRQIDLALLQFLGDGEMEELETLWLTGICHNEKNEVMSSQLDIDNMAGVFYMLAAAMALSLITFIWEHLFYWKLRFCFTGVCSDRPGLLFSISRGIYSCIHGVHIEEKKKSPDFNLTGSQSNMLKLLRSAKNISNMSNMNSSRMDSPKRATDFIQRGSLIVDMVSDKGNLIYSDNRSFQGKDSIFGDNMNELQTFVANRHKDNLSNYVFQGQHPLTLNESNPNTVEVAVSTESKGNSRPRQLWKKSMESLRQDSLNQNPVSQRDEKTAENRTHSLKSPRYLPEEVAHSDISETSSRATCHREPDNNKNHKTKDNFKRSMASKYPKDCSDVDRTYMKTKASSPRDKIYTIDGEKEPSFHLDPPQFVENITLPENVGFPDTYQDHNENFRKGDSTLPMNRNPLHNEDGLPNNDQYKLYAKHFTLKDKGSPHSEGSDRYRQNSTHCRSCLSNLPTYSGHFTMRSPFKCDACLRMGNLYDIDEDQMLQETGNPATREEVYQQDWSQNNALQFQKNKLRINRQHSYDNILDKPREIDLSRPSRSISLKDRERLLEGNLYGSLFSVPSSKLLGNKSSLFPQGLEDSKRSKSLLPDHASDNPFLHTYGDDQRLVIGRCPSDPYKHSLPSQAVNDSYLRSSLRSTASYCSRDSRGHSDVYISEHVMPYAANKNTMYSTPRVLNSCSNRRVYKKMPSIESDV

Compound | Kb [2] | negative allosteric interaction constant α [2] | Hill slope nH of inhibition [6] | selectivity for GluN1/2A over GluN1/2D [6] | Hill slope nH of inhibition [8] | IC50 [8] | Hill slope nH of inhibition ([9]; 1 μM glycine, 100 μM glutamate) | selectivity for GluN1/2A over GluN1/2B-D receptors [9] | IC50 ([9]; 100 μM glutamate) | Hill slope nH of inhibition [10] | decrease of potency compared to wild type GluN1/2A [10] | Hill slope nH of inhibition [12] | decrease of potency compared to wild type GluN1/2A [12] | Hill slope nH of inhibition [14] | selectivity for GluN1/2A over GluN1/2B [14] | selectivity for GluN1/2A over GluN1/2C [16] | also measured
NCC(=O)O [Glycine] |  |  |  |  |  |  |  |  |  |  |  |  |  |  |  |  | EC50 [1]: 990 nM
Cc1ncc(CNC(=O)c2cnc(CNS(=O)(=O)c3ccc(F)c(Cl)c3)cn2)s1 [MPX-004] | 9.3 nM | 0.0018 |  |  |  |  |  |  |  |  |  |  |  |  |  |  | effect on EPSC decay times (weighted deactivation time constant τW) [3]: increases EPSC decay times
O=C(NNC(=O)c1ccc(CNS(=O)(=O)c2ccc(F)c(Cl)c2)cc1)c1ccccc1 [TCN-201] | 42 nM | 0.0032 | 1.9 | 39 fold | 1.2 | 0.28 µM | 1.2 | > 50 fold | 0.1 µM | 1.1 | 8.1 fold | 1.1 | 1.9 fold | 1.6 | 30 fold | > 50 fold | Hill slope nH of inhibition ([4]; 1 μM glycine, 300 μM glutamate): 1.3; change of potency compared to wild type GluN1/2A [4, 22]: no significant effects; IC50 [4, 23]: 0.078 µM; Hill slope nH of inhibition ([5]; 1 μM glycine, 300 μM glutamate): 1.5; decrease of potency compared to wild type GluN1/2A [5, 22]: 1.5 fold; Hill slope nH of inhibition ([7]; 1 μM glycine, 300 μM glutamate): 1.3; decrease of potency compared to wild type GluN1/2A [7, 22]: no significant effects; IC50 [7, 23]: 0.12 µM; Hill slope nH of inhibition ([11]; 1 μM glycine, 300 μM glutamate): 1.4; decrease of potency compared to wild type GluN1/2A [11, 22]: no significant effects; IC50 [11, 23]: 0.068 µM; blood-brain barrier penetration [13]: lack blood-brain barrier penetration; Hill slope nH of inhibition ([15]; 0.3 μM glycine, 300 μM glutamate): 1.4; decrease of potency compared to wild type GluN1/2A [15, 22]: no significant effects; IC50 ([15]; read-out: IC50 (95% CI), 0.3 μM glycine, 300 μM glutamate): 140 nM
O=C(CSc1nnc(NCc2ccccc2)s1)NCC1CCCCC1 [TCN-213] |  |  | 1.5 | 29 fold | 0.9 | 4 µM | 1.1 | > 50 fold | 0.83 µM | 1.1 | 4.8 fold | 1.1 | 2.6 fold | 1.3 | 22 fold | 16 fold | Hill slope nH of inhibition ([17]; 1 μM glycine): 1.1; IC50 [17, 24]: 1.2 µM; Hill slope nH of inhibition ([18]; 1 μM glycine, 300 μM glutamate): 1.0; reduction of potency compared to wild type GluN1/2A ([18]; glycine EC50 concentration, saturating glutamate): not significantly different; IC50 [18, 23]: 1.1 µM; Hill slope nH of inhibition ([9]; 1 μM glycine, 10 μM glutamate): 1.1; Hill slope nH of inhibition ([9]; 30 μM glycine, 300 μM glutamate): 1.3; IC50 ([9]; 10 μM glutamate): 0.96 µM; Hill slope nH of inhibition ([19]; 1 μM glycine): 1.1; IC50 [19, 24]: 1.2 µM; allosteric constant α [20]: 0.043; Hill slope nH of inhibition ([16]; 0.3 μM glycine, 100 μM glutamate): 1.1; Hill slope nH of inhibition [21]: 1.0
